Reference: publication PMC9064899 (The FEBS journal, 2021)
Substitutions are numbered along the chain they refer to.

Columns and labels:
Experiment in all cases: Cell-based UBIAD1 functional assay
[1] = molecular target: T1, wild-type UBIAD1 (Homo sapiens, UniProt Q9Y5Z9)
T1 sequence (Q9Y5Z9 1-338): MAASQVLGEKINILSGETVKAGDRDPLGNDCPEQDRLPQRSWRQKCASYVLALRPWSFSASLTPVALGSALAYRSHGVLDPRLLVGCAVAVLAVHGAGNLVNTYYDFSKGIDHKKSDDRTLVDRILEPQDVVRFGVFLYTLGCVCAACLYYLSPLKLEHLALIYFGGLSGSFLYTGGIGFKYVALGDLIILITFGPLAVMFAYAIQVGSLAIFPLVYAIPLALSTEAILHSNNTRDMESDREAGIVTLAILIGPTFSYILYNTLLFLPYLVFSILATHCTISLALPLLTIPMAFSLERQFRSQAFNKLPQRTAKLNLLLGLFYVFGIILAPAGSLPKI
Procedure, shortened: (§1)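 Wild-type or mutant human UBIAD1 in pCI-neo was transiently transfected into Ubiad1-knockout FIXgla-PC/HEK293 cells (DMEM/F12, 10% FBS). […] After 24 h, carboxylated FIXgla-PC in the medium was measured by ELISA. Activity was normalized to wild type (100%), and EC50 came from a curve fit. Mean ± SD, n=3 independent experiments.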

[2] = molecular target: T2, UBIAD1 R54A (Homo sapiens, UniProt Q9Y5Z9, R54A)
T2 sequence (Q9Y5Z9 1-338 R54A): T1 sequence (Q9Y5Z9 1-338) with R54A
Procedure, shortened: as §1

[3] = molecular target: T3, UBIAD1 D112G (Homo sapiens, UniProt Q9Y5Z9, D112G)
T3 sequence (Q9Y5Z9 1-338 D112G): T1 sequence (Q9Y5Z9 1-338) with D112G
Procedure, shortened: as §1

[4] = molecular target: T4, UBIAD1 D112N (Homo sapiens, UniProt Q9Y5Z9, D112N)
T4 sequence (Q9Y5Z9 1-338 D112N): T1 sequence (Q9Y5Z9 1-338) with D112N
Procedure, shortened: as §1

[5] = molecular target: T5, UBIAD1 C147S (Homo sapiens, UniProt Q9Y5Z9); conditions: 1 μM vitamin K3
T5 sequence (Q9Y5Z9 2-338): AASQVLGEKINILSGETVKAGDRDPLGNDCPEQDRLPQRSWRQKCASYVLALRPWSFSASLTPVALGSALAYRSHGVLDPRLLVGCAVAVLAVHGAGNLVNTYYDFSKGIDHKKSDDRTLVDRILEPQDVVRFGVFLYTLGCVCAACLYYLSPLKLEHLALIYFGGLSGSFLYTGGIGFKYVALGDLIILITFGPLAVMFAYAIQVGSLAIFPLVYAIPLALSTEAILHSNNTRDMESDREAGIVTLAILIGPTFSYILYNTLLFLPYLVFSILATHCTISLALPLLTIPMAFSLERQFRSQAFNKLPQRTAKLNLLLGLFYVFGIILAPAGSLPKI
Procedure, shortened: as §1

[6] = molecular target: T6, UBIAD1 K181A (Homo sapiens, UniProt Q9Y5Z9, K181A)
T6 sequence (Q9Y5Z9 1-338 K181A): T1 sequence (Q9Y5Z9 1-338) with K181A
Procedure, shortened: as §1

[7] = molecular target: T7, UBIAD1 G186R (Homo sapiens, UniProt Q9Y5Z9, G186R)
T7 sequence (Q9Y5Z9 1-338 G186R): T1 sequence (Q9Y5Z9 1-338) with G186R
Procedure, shortened: as §1

For `CC1=CC(=O)c2ccccc2C1=O` [vitamin K3, menadione], the EC50 [1] was 3.7 ± 0.4 nM, the “Vitamin K-dependent carboxylation Activity ± SD” value ([1]; WT, 1 μM vitamin K3, WT normalized to 100%) was 100 ± 2.4% and the EC50 [2] was 84 ± 11.6 nM. For the same compound, the “Vitamin K-dependent carboxylation Activity ± SD” value ([2]; R54A, 1 μM vitamin K3) was 79.8 ± 2.6%, the EC50 [3] was 5.1 ± 0.8 nM and the “Vitamin K-dependent carboxylation Activity ± SD” value ([3]; D112G, 1 μM vitamin K3) was 104.8 ± 3%. For the same compound, the EC50 [4] was 6.4 ± 0.6 nM, the “Vitamin K-dependent carboxylation Activity ± SD” value ([4]; D112N, 1 μM vitamin K3) was 109.6 ± 5.2% and the “Vitamin K-dependent carboxylation Activity ± SD” value [5] was 100.5 ± 3.7%. For the same compound, the EC50 [6] was 11.9 ± 0.4 nM, the “Vitamin K-dependent carboxylation Activity ± SD” value ([6]; K181A, 1 μM vitamin K3) was 101.7 ± 3% and the “increase of EC50 value of vitamin K3 vs wild-type” value ([7]; G186R vs WT) was 60 fold. The “Vitamin K-dependent carboxylation Activity ± SD” value ([7]; G186R, 1 μM vitamin K3) was 57.1 ± 1.1%.
